The record followed here is ChEMBL document CHEMBL1153305, “Preparation and characterization of N-(3-pyridinyl) spirocyclic diamines as ligands for nicotinic acetylcholine receptors” (Bioorg Med Chem Lett, 2009).

The target in data set [1] is T1, Neuronal acetylcholine receptor; alpha3/beta4 (Homo sapiens, UniProt P30926+P32297). The data set can be described thus: Agonist activity at human […] nAChR expressed in human IMR32 cells assessed as calcium dynamics by FLIPR assay. It counts as functional, cell-based, IMR-32. Put shortly:
(§1)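 Endogenous α3β4* nAChR in the human neuroblastoma line IMR-32. Agonism was measured as intracellular Ca2+ dynamics by FLIPR, testing up to 100 μM. Values are averages of six replicates.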

Data set [2] has as its target T2, Neuronal acetylcholine receptor; alpha4/beta2 (Homo sapiens, UniProt P17787+P43681). In words: Agonist activity at human recombinant alpha4beta2 nAChR expressed in human IMR32 cells assessed as calcium dynamics by FLIPR assay relative to nicotine. Type of data set: functional, cell-based. Put shortly:
(§2)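 A cell line expressing human recombinant α4β2 nAChR. Agonism was read as intracellular Ca2+ dynamics by FLIPR. Values are averages of six replicates.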

The target in data set [3] is T1, Neuronal acetylcholine receptor; alpha3/beta4. In words: Agonist activity at human […] nAChR expressed in human IMR32 cells assessed as calcium dynamics by FLIPR assay relative to nicotine. Type of data set: functional, cell-based. To be noted: IMR-32. Put shortly: as §1
Data set [4] has as its target Neuronal acetylcholine receptor; alpha4/beta2 (Rattus norvegicus, UniProt P09483+P12390). The data set can be described thus: Displacement of [3H]cytisine from alpha4beta2 nAChR in rat brain membrane. It counts as cell membranes.
The target of data set [5] is T2, Neuronal acetylcholine receptor; alpha4/beta2. The data set can be described thus: Agonist activity at human recombinant alpha4beta2 nAChR expressed in human IMR32 cells assessed as calcium dynamics by FLIPR assay. It counts as functional, cell-based. The gist of the method:
as §2

For data set [6], the system named is Mus musculus. The data set can be described thus: Toxicity in mouse assessed as behavioral effect at 65 mg/kg, ip. Type of data set: organism-based. Further details: dose 65 mg/kg, route intraperitoneal. To be noted: in vivo.
For data set [7], the system named is Mus musculus. In words: Analgesic activity in mouse at 62 umol/kg, ip. Type of data set: functional, organism-based. The gist of the method:
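Mouse hot plate analgesia model. The compound was given ip, with 62 μmol/kg as the highest dose tested.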

Data set [8] concerns Mus musculus. In words: Analgesic activity in mouse assessed hypolocomotion at 65 umol/kg, ip. It counts as functional, organism-based.
In data set [9] the test system is Mus musculus. In words: Decrease in body temperature in mouse at 65 umol/kg, ip. Type of data set: functional, organism-based.

The source made the active and inactive calls. No cut-off for these calls is given here. A value given as a limit tells only on which side of the number the result lay.

Sequence of Neuronal acetylcholine receptor; alpha4/beta2 (Rattus norvegicus, UniProt P09483+P12390) (P09483 whole entry): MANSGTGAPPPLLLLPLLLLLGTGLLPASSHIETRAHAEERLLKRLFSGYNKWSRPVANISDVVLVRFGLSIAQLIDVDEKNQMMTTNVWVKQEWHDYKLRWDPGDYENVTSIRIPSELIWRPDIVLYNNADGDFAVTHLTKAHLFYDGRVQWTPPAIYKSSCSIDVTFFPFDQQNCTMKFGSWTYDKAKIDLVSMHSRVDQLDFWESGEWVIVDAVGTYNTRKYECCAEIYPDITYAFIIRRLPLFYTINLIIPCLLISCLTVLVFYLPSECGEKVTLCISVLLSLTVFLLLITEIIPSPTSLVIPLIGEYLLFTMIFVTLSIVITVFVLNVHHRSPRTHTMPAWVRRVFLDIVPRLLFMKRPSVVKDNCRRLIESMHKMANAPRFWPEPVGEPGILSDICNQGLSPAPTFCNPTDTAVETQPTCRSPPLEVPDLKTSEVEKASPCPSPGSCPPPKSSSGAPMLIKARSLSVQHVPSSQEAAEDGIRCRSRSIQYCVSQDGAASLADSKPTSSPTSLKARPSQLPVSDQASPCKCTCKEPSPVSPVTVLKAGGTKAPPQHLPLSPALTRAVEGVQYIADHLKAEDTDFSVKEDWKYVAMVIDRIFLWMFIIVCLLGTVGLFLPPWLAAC
Sequence of Neuronal acetylcholine receptor; alpha4/beta2 (Rattus norvegicus, UniProt P09483+P12390) (P12390 whole entry): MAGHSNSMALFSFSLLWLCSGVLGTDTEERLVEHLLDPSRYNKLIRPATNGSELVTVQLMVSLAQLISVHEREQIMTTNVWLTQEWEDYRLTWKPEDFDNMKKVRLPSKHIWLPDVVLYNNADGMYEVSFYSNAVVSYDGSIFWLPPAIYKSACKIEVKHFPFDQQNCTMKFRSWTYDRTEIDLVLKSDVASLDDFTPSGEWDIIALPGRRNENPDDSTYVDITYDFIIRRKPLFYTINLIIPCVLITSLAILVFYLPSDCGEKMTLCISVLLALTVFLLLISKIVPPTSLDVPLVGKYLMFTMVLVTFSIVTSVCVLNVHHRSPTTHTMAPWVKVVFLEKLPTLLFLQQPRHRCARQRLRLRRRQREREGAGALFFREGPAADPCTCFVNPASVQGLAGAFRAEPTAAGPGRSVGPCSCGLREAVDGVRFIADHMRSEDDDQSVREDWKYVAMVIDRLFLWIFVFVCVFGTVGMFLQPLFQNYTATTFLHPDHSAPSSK
T1 sequence (P30926 whole entry): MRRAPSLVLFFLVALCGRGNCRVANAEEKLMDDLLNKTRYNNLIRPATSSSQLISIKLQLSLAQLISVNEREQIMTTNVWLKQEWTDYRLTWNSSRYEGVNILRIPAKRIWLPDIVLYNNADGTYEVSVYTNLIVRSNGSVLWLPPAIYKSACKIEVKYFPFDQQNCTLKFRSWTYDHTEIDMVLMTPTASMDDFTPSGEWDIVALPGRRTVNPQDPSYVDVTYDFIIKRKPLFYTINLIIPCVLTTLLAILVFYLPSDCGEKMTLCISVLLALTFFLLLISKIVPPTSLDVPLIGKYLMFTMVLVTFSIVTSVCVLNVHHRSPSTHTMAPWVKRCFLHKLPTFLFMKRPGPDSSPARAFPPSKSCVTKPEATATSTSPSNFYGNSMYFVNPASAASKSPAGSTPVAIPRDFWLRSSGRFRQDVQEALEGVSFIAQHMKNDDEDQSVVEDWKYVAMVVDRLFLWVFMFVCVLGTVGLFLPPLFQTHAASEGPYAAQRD
T1 sequence (P32297 whole entry): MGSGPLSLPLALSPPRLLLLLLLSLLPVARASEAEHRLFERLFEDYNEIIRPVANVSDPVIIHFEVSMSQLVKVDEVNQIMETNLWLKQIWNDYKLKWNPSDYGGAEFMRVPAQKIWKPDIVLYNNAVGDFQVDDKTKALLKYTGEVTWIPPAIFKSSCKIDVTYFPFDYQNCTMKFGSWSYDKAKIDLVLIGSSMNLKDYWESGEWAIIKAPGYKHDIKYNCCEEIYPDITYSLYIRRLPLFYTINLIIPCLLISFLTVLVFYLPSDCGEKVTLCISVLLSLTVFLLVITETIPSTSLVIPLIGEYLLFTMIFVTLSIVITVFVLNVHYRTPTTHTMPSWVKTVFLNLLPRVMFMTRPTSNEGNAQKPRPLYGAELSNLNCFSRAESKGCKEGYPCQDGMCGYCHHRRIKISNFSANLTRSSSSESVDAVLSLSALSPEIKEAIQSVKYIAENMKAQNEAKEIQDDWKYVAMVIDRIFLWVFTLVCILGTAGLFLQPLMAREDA
T2 sequence (P17787 whole entry): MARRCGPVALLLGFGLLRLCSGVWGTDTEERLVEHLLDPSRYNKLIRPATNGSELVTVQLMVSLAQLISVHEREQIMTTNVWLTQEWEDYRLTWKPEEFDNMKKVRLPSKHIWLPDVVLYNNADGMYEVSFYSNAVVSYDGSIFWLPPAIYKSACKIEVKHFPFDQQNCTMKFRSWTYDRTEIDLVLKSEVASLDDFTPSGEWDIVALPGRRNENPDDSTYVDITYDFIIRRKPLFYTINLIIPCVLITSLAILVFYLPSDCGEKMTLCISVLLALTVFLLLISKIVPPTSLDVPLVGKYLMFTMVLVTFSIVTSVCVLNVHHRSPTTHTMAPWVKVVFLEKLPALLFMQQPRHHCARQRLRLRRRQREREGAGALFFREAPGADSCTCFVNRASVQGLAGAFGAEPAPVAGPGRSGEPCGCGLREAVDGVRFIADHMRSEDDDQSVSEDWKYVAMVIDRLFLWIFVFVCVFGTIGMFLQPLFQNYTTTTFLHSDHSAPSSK
T2 sequence (P43681 whole entry): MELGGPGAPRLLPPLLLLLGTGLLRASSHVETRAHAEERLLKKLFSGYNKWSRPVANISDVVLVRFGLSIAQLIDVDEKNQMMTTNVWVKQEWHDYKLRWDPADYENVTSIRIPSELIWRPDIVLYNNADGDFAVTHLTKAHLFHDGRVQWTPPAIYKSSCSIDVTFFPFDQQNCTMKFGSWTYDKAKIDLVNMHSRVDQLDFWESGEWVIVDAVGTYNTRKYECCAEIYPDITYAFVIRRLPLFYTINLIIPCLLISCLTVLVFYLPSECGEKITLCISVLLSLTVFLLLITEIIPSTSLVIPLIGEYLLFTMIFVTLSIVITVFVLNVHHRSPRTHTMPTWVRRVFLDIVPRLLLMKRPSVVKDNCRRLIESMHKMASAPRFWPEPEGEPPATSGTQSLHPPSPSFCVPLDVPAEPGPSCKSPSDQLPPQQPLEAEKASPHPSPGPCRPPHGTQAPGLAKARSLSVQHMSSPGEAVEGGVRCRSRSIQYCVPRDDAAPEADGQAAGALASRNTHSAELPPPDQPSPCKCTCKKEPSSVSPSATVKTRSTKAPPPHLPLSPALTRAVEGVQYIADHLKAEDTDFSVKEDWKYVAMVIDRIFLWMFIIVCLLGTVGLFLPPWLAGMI

As for `c1cncc(N2CC3CNC3C2)c1` (stereo not drawn), the EC50 came out at 6100 nM in data set [1] and 1600 nM in data set [5]. For the same compound, the Activity in data set [2] is 122%; in data set [3], 90%. Further, in data set [4], the affinity, expressed as Ki, was 1.2 nM.

Take `Clc1ccc(N2CCC3(CCCN3)C2)cn1` (stereo not drawn): the EC50 in data set [1] and in [5] was > 100000 nM in each case. Besides, the figures for the Activity in data set [2] and in data set [3] were 6% and 8%, respectively. The same compound gave a Ki in data set [4] of 48 nM.

Regarding `c1cncc(N2CCC3(CCN3)C2)c1` (stereo not drawn), the EC50 in data set [1] was > 100000 nM; in data set [5], 25000 nM. Besides, the figures for the Activity (in [2]; in data set [3]; in the data set with Mus musculus [6]) were 44%, 4% and “Non-toxic”, respectively. Besides, in data set [4], the Ki is 11 nM.

As to `Clc1ccc(OC[C@H]2CCN2)cn1` [TEBANICLINE], the EC50 in data set [1] came to 190 nM; in data set [5], 20 nM. The Activity is 115% in [2] and 169% in data set [3]. The Ki in [4] was determined as 0.048 nM.

With `c1cncc(N2CCC3(CCNC3)C2)c1` (stereo not drawn), the EC50 in data set [1] and in data set [5] was > 100000 nM in each case. Besides, the figures for the Activity in data set [2] and in data set [3] were 4% and 10%, respectively. Further, the affinity in data set [4] corresponds to a Ki of 74 nM.

Take `Clc1ccc(C2CC3CCC2N3)cn1` (stereo not drawn): the values for the Activity in data set [2] and in data set [3] were 154% and 132%, respectively.

Turning to `c1cncc(N2CC3CC2CN3)c1` (stereo not drawn), the EC50 in [1] turned out to be 6400 nM. In addition, the Activity in data set [3] turned out to be 108%.

For `Clc1ccc(N2CCC3(CCN3)C2)cn1` (stereo not drawn), the EC50 came to 6900 nM in data set [1] and 2500 nM in data set [5]. The result in the data set on Mus musculus [7], in the data set with Mus musculus [8] and in the data set with Mus musculus [9] was Active. The results for the Activity in data set [2] and in data set [3] were 48% and 23%, respectively. For the same compound, the Ki in [4] worked out at 21 nM.

With `c1cncc(N2CCC3(CCCN3)C2)c1` (stereo not drawn) [TC-2216], the half-maximal effective concentration (EC50) in data set [1] and in data set [5] was > 100000 nM throughout. Also, the Activity in data set [2] amounted to 20%; in data set [3] it was 15%. The affinity in data set [4], expressed as Ki, was 33 nM.

For `Clc1ccc(N2CCC3(CCNC3)C2)cn1` (stereo not drawn), the concentration for a half-maximal effect (EC50) in data set [1] and in data set [5] was > 100000 nM each time. The Activity in data set [2] was found to be 9%; in [3], 2%. Besides, the inhibition constant Ki in [4] turned out to be 240 nM.

A word on the EC50: it is the concentration that produces a half-maximal response. Usually Ki stands for a dissociation constant, usually derived from enzyme kinetics or from competition with a known ligand. Higher therefore signals lower affinity.
